# Key:
# [1] = Cytotoxicity against human HeLa cells assessed as cell viability by MTS assay; type: cell-based; conditions: HeLa cells
# Procedure, shortened: (§1)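 Uninfected cultures were run in parallel with the antiviral assays. Viability was read by colorimetric formazan MTS assay.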
# [2] = test system: Vesicular stomatitis virus; assay: Antiviral activity against Vesicular stomatitis virus infected in human HeLa cells assessed as inhibition of virus induced cytopathicity after 2 to 4 days by MTS assay; type: functional, organism-based
# [3] = test system: Respiratory syncytial virus; assay: Antiviral activity against Respiratory syncytial virus infected in human HeLa cells assessed as inhibition of virus induced cytopathicity after 2 to 4 days by MTS assay; type: functional, organism-based
# [4] = test system: Coxsackievirus B4; assay: Antiviral activity against coxsackievirus B4 infected in human HeLa cells assessed as inhibition of virus induced cytopathicity after 2 to 4 days by MTS assay; type: functional, organism-based; conditions: Enterovirus B
# [5] = Cytotoxicity against human HeLa cells assessed as altered cell morphology; type: cell-based
# Procedure, shortened: (§2)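 Uninfected cell cultures run alongside the antiviral assays, exposed to serial compound dilutions and incubated at 37 °C for 2–4 days. Toxicity was scored microscopically and reported as the minimum cytotoxic concentration (MCC), the lowest concentration causing a detectable change in normal cell morphology.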
# [6] = Cytotoxicity against african green monkey Vero cells assessed as altered cell morphology; type: cell-based; conditions: chlorocebus sabaeus; procedure, shortened: as §2
# [7] = Cytotoxicity against MDCK cells assessed as cell viability by MTS assay; type: cell-based, Canis lupus familiaris; conditions: dog, MDCK cells; procedure, shortened: as §1
# [8] = test system: Influenza A virus; assay: Antiviral activity against Influenza A H1N1 virus subtype infected in MDCK cells assessed as inhibition of virus induced cytopathicity by visual scoring of CPE; type: functional, organism-based
# [9] = test system: Influenza A virus; assay: Antiviral activity against Influenza A H3N2 virus subtype infected in MDCK cells assessed as inhibition of virus induced cytopathicity after 2 to 4 days by MTS assay; type: functional, organism-based
# [10] = test system: Influenza B virus; assay: Antiviral activity against Influenza B virus infected in MDCK cells assessed as inhibition of virus induced cytopathicity after 2 to 4 days by MTS assay; type: functional, organism-based
# [11] = Cytotoxicity against MDCK cells assessed as altered cell morphology; type: cell-based, Canis lupus familiaris; conditions: dog; procedure, shortened: as §2
# [12] = test system: Influenza B virus; assay: Antiviral activity against Influenza B virus infected in MDCK cells assessed as inhibition of virus induced cytopathicity by visual scoring of CPE; type: functional, organism-based
# [13] = test system: Influenza A virus; assay: Antiviral activity against Influenza A H1N1 virus subtype infected in MDCK cells assessed as inhibition of virus induced cytopathicity after 2 to 4 days by MTS assay; type: functional, organism-based
# [14] = test system: Punta Toro virus; assay: Antiviral activity against Punta Toro virus infected in african green monkey Vero cells assessed as inhibition of virus induced cytopathicity after 2 to 4 days by MTS assay; type: functional, organism-based
# [15] = test system: Respiratory syncytial virus; assay: Antiviral activity against Respiratory syncytial virus infected in human HeLa cells assessed as inhibition of virus induced cytopathicity by visual scoring of CPE; type: functional, organism-based
# [16] = test system: Coxsackievirus B4; assay: Antiviral activity against coxsackievirus B4 infected in human HeLa cells assessed as inhibition of virus induced cytopathicity by visual scoring of CPE; type: functional, organism-based; conditions: Enterovirus B
# [17] = test system: Human respirovirus 3; assay: Antiviral activity against parainfluenza-3 virus infected in african green monkey Vero cells assessed as inhibition of virus induced cytopathicity after 2 to 4 days by MTS assay; type: functional, organism-based; conditions: Human respirovirus 3, Vero
# [18] = test system: Coxsackievirus B4; assay: Antiviral activity against Coxsackie virus B4 infected in african green monkey Vero cells assessed as inhibition of virus induced cytopathicity after 2 to 4 days by MTS assay; type: functional, organism-based; conditions: Enterovirus B
# [19] = test system: Human alphaherpesvirus 2; assay: Antiviral activity against Herpes simplex virus 2 G infected in HEL cells assessed as inhibition of virus induced cytopathicity after 2 to 4 days by MTS assay; type: functional, organism-based; conditions: Human alphaherpesvirus 2, strain G
# [20] = test system: Vesicular stomatitis virus; assay: Antiviral activity against Vesicular stomatitis virus infected in HEL cells assessed as inhibition of virus induced cytopathicity after 2 to 4 days by MTS assay; type: functional, organism-based
# [21] = test system: Human alphaherpesvirus 1; assay: Antiviral activity against thymidine kinase deficient acyclovir-resistant Herpes simplex virus 1 KOS infected in HEL cells assessed as inhibition of virus induced cytopathicity after 2 to 4 days by MTS assay; type: functional, organism-based; conditions: Human alphaherpesvirus 1, KOS
# [22] = test system: Vesicular stomatitis virus; assay: Antiviral activity against Vesicular stomatitis virus infected in human HeLa cells assessed as inhibition of virus induced cytopathicity by visual scoring of CPE; type: functional, organism-based
# [23] = test system: Vaccinia virus; assay: Antiviral activity against Vaccinia virus infected in HEL cells assessed as inhibition of virus induced cytopathicity after 2 to 4 days by MTS assay; type: functional, organism-based; conditions: Orthopoxvirus vaccinia
# [24] = test system: Human alphaherpesvirus 1; assay: Antiviral activity against Herpes simplex virus 1 KOS infected in HEL cells assessed as inhibition of virus induced cytopathicity after 2 to 4 days by MTS assay; type: functional, organism-based; conditions: Human alphaherpesvirus 1, KOS
# [25] = test system: Mammalian orthoreovirus 1; assay: Antiviral activity against Reovirus 1 virus infected in african green monkey Vero cells assessed as inhibition of virus induced cytopathicity after 2 to 4 days by MTS assay; type: functional, organism-based; conditions: Mammalian orthoreovirus 1, Vero
# [26] = Cytotoxicity against human HEL cells assessed as altered cell morphology; type: cell-based; procedure, shortened: as §2
# [27] = test system: Influenza A virus; assay: Antiviral activity against Influenza A H3N2 virus subtype infected in MDCK cells assessed as inhibition of virus induced cytopathicity by visual scoring of CPE; type: functional, organism-based
smiles,measurement,setting,value
Nc1ncnc2c1ncn2C[C@H](O)CO [(S)-DHPA],CC50,[1],> 250 µg/mL
same,EC50,[2],> 250 µg/mL
same,EC50,[3],> 250 µg/mL
same,EC50,[4],> 250 µg/mL
same,MCC,[5],> 250 µg/mL
same,MCC,[6],> 250 µg/mL
NC12CC3CC(CC(C3)C1)C2 [AMANTADINE],CC50,[7],> 200 µg/mL
same,EC50,[8],18 µg/mL
same,EC50,[9],0.2 µg/mL
same,EC50,[10],> 200 µg/mL
same,MCC,[11],> 200 µg/mL
same,EC50,[12],> 200 µg/mL
same,EC50,[13],44 µg/mL
NC(=O)c1ncn([C@@H]2O[C@H](CO)[C@@H](O)[C@H]2O)n1 [RIBAVIRIN],EC50,[14],112 µg/mL
same,EC50,[15],6 µg/mL
same,EC50,[16],50 µg/mL
same,EC50,[17],95 µg/mL
same,EC50,[18],250 µg/mL
same,EC50,[19],2 µg/mL
same,EC50,[8],9 µg/mL
same,EC50,[20],> 250 µg/mL
same,CC50,[1],> 250 µg/mL
same,EC50,[9],8.4 µg/mL
same,EC50,[10],4.3 µg/mL
same,MCC,[11],> 100 µg/mL
same,EC50,[3],2.8 µg/mL
same,EC50,[21],2 µg/mL
same,EC50,[22],10 µg/mL
same,EC50,[12],7 µg/mL
same,EC50,[13],12 µg/mL
same,EC50,[4],14 µg/mL
same,EC50,[23],10 µg/mL
same,MCC,[5],> 250 µg/mL
same,EC50,[24],1 µg/mL
same,EC50,[25],112 µg/mL
same,MCC,[26],> 250 µg/mL
same,MCC,[6],> 250 µg/mL
CC(N)C12CC3CC(CC(C3)C1)C2 (stereo not given) [RIMANTADINE],CC50,[7],> 200 µg/mL
same,EC50,[8],4 µg/mL
same,EC50,[9],0.02 µg/mL
same,EC50,[10],> 200 µg/mL
same,MCC,[11],> 200 µg/mL
same,EC50,[27],0.03 µg/mL
same,EC50,[12],> 200 µg/mL
same,EC50,[13],12 µg/mL
